Assays:
HL-60 [1] = assay: Growth inhibition of human HL60 cells at 0.63 uM after 48 hrs by MTT assay relative to control; format: functional; conditions: HL-60, 48 h, read-out: GI
HL-60 [2] = assay: Growth inhibition of human HL60 cells at 1.25 uM after 48 hrs by MTT assay relative to control; format: functional; conditions: HL-60, 48 h, read-out: GI
HL-60 [3] = assay: Growth inhibition of human HL60 cells at 2.5 uM after 48 hrs by MTT assay relative to control; format: functional; conditions: HL-60, 48 h, read-out: GI
HL-60 [4] = assay: Growth inhibition of human HL60 cells at 5 uM after 48 hrs by MTT assay relative to control; format: functional; conditions: HL-60, 48 h, read-out: GI
HL-60 [5] = assay: Growth inhibition of human HL60 cells at 10 uM after 48 hrs by MTT assay relative to control; format: functional; conditions: HL-60, 48 h, read-out: GI
HL-60 [6] = assay: Growth inhibition of human HL60 cells at 20 uM after 48 hrs by MTT assay relative to control; format: functional; conditions: HL-60, 48 h, read-out: GI
HL-60 [7] = assay: Growth inhibition of human HL60 cells at 40 uM after 48 hrs by MTT assay relative to control; format: functional; conditions: HL-60, 48 h, read-out: GI
HL-60 [8] = assay: Growth inhibition of human HL60 cells after 48 hrs by MTT assay; format: functional, cell-based; conditions: HL-60, 48 h
Outline: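 HL-60 human promyelocytic leukemia cells; proliferation inhibition of the cells measured and reported as IC50; values are mean ± SE of at least three independent experiments.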

HL-60 [9] = assay: Induction of apoptosis in human HL60 cells assessed as live cells at 2 uM after 24 hrs by Annexin V-PE/7AAD staining based flow cytometry (reference value: 90.9%); format: functional
HL-60 [10] = assay: Induction of apoptosis in human HL60 cells assessed as early apoptotic cells at 2 uM after 24 hrs by Annexin V-PE/7AAD staining based flow cytometry (reference value: 4.42%); format: functional
HL-60 [11] = assay: Induction of apoptosis in human HL60 cells assessed as late apoptotic cells at 2 uM after 24 hrs by Annexin V-PE/7AAD staining based flow cytometry (reference value: 3.64%); format: functional
HL-60 [12] = assay: Induction of apoptosis in human HL60 cells assessed as necrotic cells at 2 uM after 24 hrs by Annexin V-PE/7AAD staining based flow cytometry (reference value: 1.08%); format: functional
[13] = Stability of the compound in DMSO/deionized water post nanoparticle formation after 3 weeks; format: physicochemical; conditions: 504 h

IC50 (HL-60 [8]): 0.91 µM | Stability [13]: Stable
Compound: C[C@H]1[C@H](C)CC[C@]2(C(=O)N3CCNCC3)CC[C@]3(C)C(=CC[C@@H]4[C@@]5(C)Cc6cn[nH]c6C(C)(C)[C@@H]5CC[C@]43C)[C@H]12
inhibition of growth at 0.63 µM (HL-60 [1]): 14.7% | inhibition of growth at 1.25 µM (HL-60 [2]): 66.4% | inhibition of growth at 2.5 µM (HL-60 [3]): 86% | inhibition of growth at 5 µM (HL-60 [4]): 91.6% | inhibition of growth at 10 µM (HL-60 [5]): 95% | inhibition of growth at 20 µM (HL-60 [6]): 93.5% | inhibition of growth at 40 µM (HL-60 [7]): 94% | Activity (HL-60 [9]): 76.5% | Activity (HL-60 [10]): 19.1% | Activity (HL-60 [11]): 3.89% | Activity (HL-60 [12]): 0.439%
